We go through 3 compounds from ChEMBL document CHEMBL1649124, “Genetic variability among ampC genes from acinetobacter genomic species 3” (Antimicrob Agents Chemother, 2009).

In brackets after ≈: the same amount, converted by molar mass.

Data set [1] has as its system CC(=O)OCC1=C(C(=O)O)N2C(=O)[C@@H](NC(=O)Cc3cccs3)[C@H]2SC1. Description: (§1) Activity of Acinetobacter genomosp. 3 isolate 103 ADC-16. The note with it: Acinetobacter pittii. The essentials:
(§2)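 AmpC genes from AG3 clinical isolates were cloned into pGEX-6P-1 and expressed as GST fusions. The mature enzyme was purified free of GST, giving a 43 kDa SDS-PAGE band of 95% purity. Kinetics were read spectrophotometrically at 25°C in PBS with 20 mg/liter BSA, three repeats. For poor substrates, Km was taken as Ki in competitive assays with Centa as reporter substrate. Vmax came from the Michaelis-Menten equation at six times Km antibiotic.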

Data set [2] has as its system CC(C)(O/N=C(\C(=O)N[C@@H]1C(=O)N2C(C(=O)[O-])=C(C[n+]3ccccc3)CS[C@H]12)c1csc(N)n1)C(=O)O. The description is as §1. The note with it: Acinetobacter pittii. The essentials: as §2
The subject of data set [3] is CO/N=C(\C(=O)N[C@@H]1C(=O)N2C(C(=O)O)=C(COC(C)=O)CS[C@H]12)c1csc(N)n1. The data set is described as §1. The following applies: Acinetobacter pittii. The essentials: as §2
The test system of data set [4] is CO/N=C(\C(=O)N[C@@H]1C(=O)N2C(C(=O)O)=C(COC(N)=O)CS[C@H]12)c1ccco1. The data set is described as §1. The note with it: Acinetobacter pittii. Put shortly:
as §2

The test system of data set [5] is CO[C@@]1(NC(=O)Cc2cccs2)C(=O)N2C(C(=O)O)=C(COC(N)=O)CS[C@@H]21. The description is as §1. The following applies: Acinetobacter pittii. The essentials: as §2
Data set [6] concerns C[C@H]1[C@H](NC(=O)/C(=N\OC(C)(C)C(=O)O)c2csc(N)n2)C(=O)N1S(=O)(=O)O. The data set is described as §1. The following applies: Acinetobacter pittii. Put shortly:
as §2

Data set [7] relates to CC(=O)OCC1=C(C(=O)O)N2C(=O)[C@@H](NC(=O)Cc3cccs3)[C@H]2SC1. The experiment in a line: (§3) Ratio of Kcat to Km for Acinetobacter genomosp. 3 isolate 103 ADC-16. The note with it: Acinetobacter pittii. Put shortly: as §2
Data set [8] relates to CC(C)(O/N=C(\C(=O)N[C@@H]1C(=O)N2C(C(=O)[O-])=C(C[n+]3ccccc3)CS[C@H]12)c1csc(N)n1)C(=O)O. The data set is described as §3. The note with it: Acinetobacter pittii. The essentials: as §2
The subject of data set [9] is CO/N=C(\C(=O)N[C@@H]1C(=O)N2C(C(=O)O)=C(COC(C)=O)CS[C@H]12)c1csc(N)n1. The data set is described as §3. The following applies: Acinetobacter pittii. The essentials:
as §2

Data set [10] deals with CO/N=C(\C(=O)N[C@@H]1C(=O)N2C(C(=O)O)=C(COC(N)=O)CS[C@H]12)c1ccco1. Described as §3. The following applies: Acinetobacter pittii. The essentials: as §2
In data set [11] the test system is CO[C@@]1(NC(=O)Cc2cccs2)C(=O)N2C(C(=O)O)=C(COC(N)=O)CS[C@@H]21. The data set is described as §3. The note with it: Acinetobacter pittii. Put shortly: as §2
Data set [12] has as its system Acinetobacter pittii. Description: Antibacterial activity against Acinetobacter genomosp. 3 isolate 14 by Etest method. It counts as functional. The essentials:
(§4)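 MICs for AG3 clinical isolates were read by Etest following the manufacturer's instructions. Isolates were stored at –80°C in 10% Brucella glycerol broth before testing.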

In data set [13] the test system is Acinetobacter pittii. The experiment in a line: Antibacterial activity against Acinetobacter genomosp. 3 isolate 20 by Etest method. It is filed as functional. Put shortly: as §4
Data set [14] relates to Acinetobacter pittii. The experiment in a line: Antibacterial activity against Acinetobacter genomosp. 3 isolate 21 by Etest method. It counts as functional. Put shortly: as §4
Data set [15] concerns Acinetobacter pittii. The experiment in a line: Antibacterial activity against Acinetobacter genomosp. 3 isolate 52 by Etest method. It counts as functional. Put shortly:
as §4

The test system of data set [16] is Acinetobacter pittii. The experiment in a line: Antibacterial activity against Acinetobacter genomosp. 3 isolate 56 by Etest method. It is filed as functional. Put shortly: as §4
Data set [17] has as its system Acinetobacter pittii. Description: Antibacterial activity against Acinetobacter genomosp. 3 isolate 60 by Etest method. It counts as functional. Put shortly: as §4
Data set [18] deals with Acinetobacter pittii. Description: Antibacterial activity against Acinetobacter genomosp. 3 isolate 65 by Etest method. It counts as functional. Put shortly: as §4
The subject of data set [19] is Acinetobacter pittii. Description: Antibacterial activity against Acinetobacter genomosp. 3 isolate 67 by Etest method. It counts as functional. Put shortly: as §4
Data set [20] has as its system Escherichia coli. Description: Antibacterial activity against Escherichia coli DH5alpha by Etest method. It is filed as functional. The essentials: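 E. coli DH5α host strain, grown at 37°C in LB medium. MICs of β-lactams determined by Etest following the manufacturer's instructions.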
In data set [21] the test system is Acinetobacter pittii. Description: Antibacterial activity against Acinetobacter genomosp. 3 isolate 69 by Etest method. It counts as functional. Put shortly: as §4
Data set [22] deals with Acinetobacter pittii. The experiment in a line: Antibacterial activity against Acinetobacter genomosp. 3 isolate 90 by Etest method. It is filed as functional. The essentials: as §4
The test system of data set [23] is Acinetobacter pittii. The experiment in a line: Antibacterial activity against Acinetobacter genomosp. 3 isolate 103 by Etest method. It counts as functional. The essentials:
as §4

Data set [24] concerns Acinetobacter pittii. Description: Antibacterial activity against Acinetobacter genomosp. 3 isolate 109 by Etest method. It counts as functional. The essentials: as §4
Data set [25] concerns Acinetobacter pittii. Description: Antibacterial activity against Acinetobacter genomosp. 3 isolate 128 by Etest method. It counts as functional. Put shortly:
as §4

For data set [26], the system named is Acinetobacter pittii. Description: Antibacterial activity against Acinetobacter genomosp. 3 isolate 195 by Etest method. It is filed as functional. Put shortly: as §4
Data set [27] relates to Acinetobacter pittii. The experiment in a line: Antibacterial activity against Acinetobacter genomosp. 3 isolate 243 by Etest method. It is filed as functional. The essentials:
as §4

The subject of data set [28] is Escherichia coli. Description: Antibacterial activity against Escherichia coli DH5alpha carrying ampC gene of Acinetobacter genomosp. 3 isolate 14 by Etest method. It counts as functional. The essentials:
(§5)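 E. coli DH5α expressing the AG3 isolate ampC gene, PCR-amplified (high-fidelity system, 28 cycles) and cloned into BamHI/HindIII sites of pBGS18 (kanamycin marker) under the CTX-M-14 β-lactamase promoter. Grown at 37°C in LB, with kanamycin 50 µg/ml when needed. β-Lactam MICs determined by Etest per the manufacturer's instructions.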

In data set [29] the test system is Escherichia coli. Description: Antibacterial activity against Escherichia coli DH5alpha carrying ampC gene of Acinetobacter genomosp. 3 isolate 20 by Etest method. It counts as functional. The essentials: as §5
For data set [30], the system named is Escherichia coli. The experiment in a line: Antibacterial activity against Escherichia coli DH5alpha carrying ampC gene of Acinetobacter genomosp. 3 isolate 56 by Etest method. It counts as functional. The essentials: as §5
Data set [31] deals with Escherichia coli. The experiment in a line: Antibacterial activity against Escherichia coli DH5alpha carrying ampC gene of Acinetobacter genomosp. 3 isolate 65 by Etest method. It is filed as functional. Put shortly:
as §5

Data set [32] concerns Escherichia coli. Description: Antibacterial activity against Escherichia coli DH5alpha carrying ampC gene of Acinetobacter genomosp. 3 isolate 69 by Etest method. It is filed as functional. Put shortly: as §5
Data set [33] deals with Escherichia coli. Description: Antibacterial activity against Escherichia coli DH5alpha carrying ampC gene of Acinetobacter genomosp. 3 isolate 103 by Etest method. It counts as functional. Put shortly: as §5
For data set [34], the system named is Escherichia coli. Description: Antibacterial activity against Escherichia coli DH5alpha carrying ampC gene of Acinetobacter genomosp. 3 isolate 109 by Etest method. It is filed as functional. The essentials: as §5
Data set [35] has as its system Escherichia coli. Description: Antibacterial activity against Escherichia coli DH5alpha carrying ampC gene of Acinetobacter genomosp. 3 isolate 195 by Etest method. It counts as functional. The essentials: as §5

Consider “ADC-16 protein (Acinetobacter genomosp. 3) (from UniProt Q0VTR8)”, for which the Km in data set [1] amounted to 139 µM; in data set [2] it was 110 µM; in data set [3], 0.32 µM; in data set [4], 0.27 µM; in [5] it was 0.18 µM; in data set [6], 3.85 µM. Further, the kcat in data set [1] worked out at 1380 s⁻¹; in data set [2], 0.02 s⁻¹; in data set [3] it was 0.07 s⁻¹; in [4], 0.62 s⁻¹; in data set [5], 0.33 s⁻¹. In addition, the kcat/Km in [7] worked out at 9.92e+06 M⁻¹ s⁻¹; in data set [8], 212000 M⁻¹ s⁻¹; in data set [9], 212000 M⁻¹ s⁻¹; in [10], 2.34e+06 M⁻¹ s⁻¹; in [11], 1.88e+06 M⁻¹ s⁻¹.
As for `CO/N=C(\C(=O)N[C@@H]1C(=O)N2C(C(=O)O)=C(COC(C)=O)CS[C@H]12)c1csc(N)n1` [CEFOTAXIME], the minimum inhibitory concentration (MIC) turned out to be 24 mg/L (≈ 52.7 µM) in data set [12]; 16 mg/L (≈ 35.1 µM) in [13]; 24 mg/L (≈ 52.7 µM) in data set [14]; 12 mg/L (≈ 26.3 µM) in data set [15]; 4 mg/L (≈ 8.78 µM) in data set [16]; 24 mg/L (≈ 52.7 µM) in [17]. In addition, the minimum inhibitory concentration (MIC) in data set [18] was found to be 12 mg/L (≈ 26.3 µM); in data set [19] it was 16 mg/L (≈ 35.1 µM); in data set [20] it was 0.064 mg/L (≈ 0.141 µM); in [21], 16 mg/L (≈ 35.1 µM); in [22], 12 mg/L (≈ 26.3 µM); in data set [23], 16 mg/L (≈ 35.1 µM). The MIC in data set [24] was found to be 16 mg/L (≈ 35.1 µM); in data set [25], 12 mg/L (≈ 26.3 µM); in [26] it was 24 mg/L (≈ 52.7 µM); in data set [27] it was 16 mg/L (≈ 35.1 µM); in data set [28] it was 0.75 mg/L (≈ 1.65 µM); in data set [29], 0.125 mg/L (≈ 0.274 µM). Moreover, the MIC in data set [30] came out at 0.38 mg/L (≈ 0.834 µM); in [31], 25 mg/L (≈ 54.9 µM); in data set [32], 0.38 mg/L (≈ 0.834 µM); in data set [33], 0.75 mg/L (≈ 1.65 µM); in data set [34] it was 0.38 mg/L (≈ 0.834 µM); in data set [35] it was 0.75 mg/L (≈ 1.65 µM).
Take `CO/N=C(\C(=O)N[C@@H]1C(=O)N2C(C(=O)[O-])=C(C[N+]3(C)CCCC3)CS[C@H]12)c1csc(N)n1`: the minimum inhibitory concentration (MIC) in [12] was 3 mg/L (≈ 6.24 µM); in [13] it was 4 mg/L (≈ 8.32 µM); in data set [14], 12 mg/L (≈ 25 µM); in data set [15] it was 2 mg/L (≈ 4.16 µM); in [16] it was 2 mg/L (≈ 4.16 µM); in data set [17] it was 4 mg/L (≈ 8.32 µM). Also, the MIC worked out at 3 mg/L (≈ 6.24 µM) in data set [18]; 4 mg/L (≈ 8.32 µM) in [19]; 0.016 mg/L (≈ 0.0333 µM) in data set [20]; 3 mg/L (≈ 6.24 µM) in data set [21]; 16 mg/L (≈ 33.3 µM) in [22]; 3 mg/L (≈ 6.24 µM) in data set [23]. In addition, the MIC in data set [24] is 2 mg/L (≈ 4.16 µM); in data set [25], 2 mg/L (≈ 4.16 µM); in data set [26], 6 mg/L (≈ 12.5 µM); in data set [27], 3 mg/L (≈ 6.24 µM); in [28], 0.023 mg/L (≈ 0.0479 µM); in data set [29], 0.19 mg/L (≈ 0.395 µM). The MIC in [30] amounted to 0.023 mg/L (≈ 0.0479 µM); in [31], 0.032 mg/L (≈ 0.0666 µM); in data set [32] it was 0.023 mg/L (≈ 0.0479 µM); in data set [33], 0.032 mg/L (≈ 0.0666 µM); in data set [34] it was 0.023 mg/L (≈ 0.0479 µM); in data set [35] it was 0.032 mg/L (≈ 0.0666 µM).

As a reminder, the Km is the substrate concentration at which the rate is half of its maximum. For orientation: kcat means the maximal rate divided by the concentration of active sites. The kcat/Km is the second-order rate constant that governs catalysis at low substrate concentration. In general, MIC refers to the least concentration at which growth counts as inhibited. Low readings indicate greater potency, high ones weaker potency.
